Activity calls are given as the source filed them. The rule behind the calls is not given here.

The source of these data is ChEMBL document CHEMBL2440030, “Insights into soluble guanylyl cyclase activation derived from improved heme-mimetics” (J Med Chem, 2013).

The species entered for the first assay is Rattus norvegicus. Briefly: Activation of soluble guanylyl cyclase in Wistar rat aortic smooth muscle cell assessed as increase of cGMP accumulation at 1 uM after 15 mins by enzyme immunoassay. An outline of the steps: (§1)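 Confluent rat aortic smooth muscle cells were exposed to vehicle or compound (0.01−1 μM) for 15 min, alone or together with 1 μM BAY 58-2667. cGMP was then extracted and quantified. Values are means ± SEM, n = 4.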
As for `O=C(O)CCCCCN(CCc1ccccc1OCc1ccc(CCc2ccccc2)cc1)Cc1ccc(C(=O)O)cc1`, the result was inactive.

Regarding `O=C(O)CCCCN(CCc1ccccc1OCc1ccc(-c2ccc(OCc3ccccc3)cc2)cc1)Cc1ccc(C(=O)O)cc1`, the outcome was Active.

`O=C(O)CCCN(CCc1ccccc1OCc1ccc(CCc2ccccc2)cc1)Cc1ccc(C(=O)O)cc1`: the result was inactive.

With `O=C(O)CCCCN(CCc1ccccc1OCc1ccc(-c2ccc(Oc3ccccc3)cc2)cc1)Cc1ccc(C(=O)O)cc1`, the outcome was Active.

`O=C(O)CCCC(=O)N(CCc1ccccc1OCc1ccc(-c2ccc(OCc3ccccc3)cc2)cc1)Cc1ccc(C(=O)O)cc1`: the result was Active.

Regarding `COc1ccc(COc2ccc(-c3ccc(COc4ccccc4CCN(CCCCC(=O)O)Cc4ccc(C(=O)O)cc4)cc3)cc2)cc1`, the outcome was Active.

The species entered for another assay is Rattus norvegicus. As to the kind of experiment: Activation of soluble guanylyl cyclase in Wistar rat aortic smooth muscle cell assessed as increase of cGMP accumulation after 15 mins by enzyme immunoassay. An outline of the steps:
as §1
For `O=C(O)CCCCN(CCc1ccccc1OCc1ccc(-c2ccc(Oc3ccccc3)cc2)cc1)Cc1ccc(C(=O)O)cc1`, the Activity entry was “Dose-dependent effect”.

The species named for another assay is Rattus norvegicus. As to the kind of experiment: Inhibition of soluble guanylyl cyclase in Wistar rat aortic smooth muscle cell assessed as reduction of cGMP accumulation at 1 uM after 15 mins by enzyme immunoassay. Summed up: as §1
By inhibition is commonly meant how much of the control response was suppressed. On to `O=C(O)CCC(=O)N(CCc1ccccc1OCc1ccc(CCc2ccccc2)cc1)Cc1ccc(C(=O)O)cc1`, for which the inhibition came to 80%.

Regarding `O=C(O)CCCCC(=O)N(CCc1ccccc1OCc1ccc(CCc2ccccc2)cc1)Cc1ccc(C(=O)O)cc1`, the inhibition was found to be 80%.

With `O=C(O)CCCC(=O)N(CCc1ccccc1OCc1ccc(CCc2ccccc2)cc1)Cc1ccc(C(=O)O)cc1`, the inhibition is 80%.
